This is a sample that favours compounds with a hit; in the whole collection about 6.4% have one here.
EBV gp42 block: Epstein-Barr virus gp42 inhibitors, primary screen, biochemical, uHTS, fluorescence polarization. Glycoprotein 42 (Epstein-Barr virus (strain AG876)), Q1HVG2. Fluorescence polarization binding assay, mP read-out. inhibition, % (tested at 21.74 µM). actives 0.42% (n = 220,000); in the data active = inhibition above about 50%
Target sequence (Q1HVG2 whole entry, looked up): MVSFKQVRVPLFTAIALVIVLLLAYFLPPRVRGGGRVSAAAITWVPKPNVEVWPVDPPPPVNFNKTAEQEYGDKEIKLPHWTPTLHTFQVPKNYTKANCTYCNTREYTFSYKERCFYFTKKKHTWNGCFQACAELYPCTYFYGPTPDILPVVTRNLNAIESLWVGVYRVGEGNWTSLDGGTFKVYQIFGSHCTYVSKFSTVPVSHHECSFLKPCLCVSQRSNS
MPTP block: mitochondrial permeability transition pore inhibitors, primary screen, biochemical, isolated mouse mitochondria, absorbance. inhibition, % at 10 µM. Ca2+ swelling absorbance, 30 min. actives 1.4% (n = 360,000). AID 602449, 2012;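 active = inhibition of 50% or more, scaled per plate between neutral and stimulator controls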;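 also: 0% = DMSO wells given calcium and 100% = 1 mM EGTA wells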
WT yeast gro inh: growth inhibition of WT strain, primary screen, mitochondrial fusion inhibitor project, WT and mutant strains, chemical genetic; mitochondrial fusion phenotypic screen; inhibition, % at 10 µM; actives 2.1% (n = 190,000); in the data active = inhibition above about 58%; tested in S. cerevisiae
Tb MetRS inh: T. brucei MetRS inhibitors, primary screen, biochemical, luminescence; purified T. brucei MetRS, ATP depletion, Kinase-Glo luminescence; inhibition, % at 11.9 µM; actives 0.4% (n = 360,000);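 active = inhibition above a per-plate cutoff of the control wells' mean inhibition plus 3 SD, cut at about 5.5% in these data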;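 also: 0% = DMSO wells median and 100% = median of wells with control inhibitor compound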
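Dosing: 11.9 µM single point; system: parasite MetRS enzyme; technique: luminescence of leftover ATP; times: 15 min enzyme-compound preincubation, 2 h reaction, 10 min detection, 25 °C; replicates: each compound tested once; read-out basis: percent inhibition relative to median high and low control wells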
CHOP inh: inhibitors of CHOP promoter induction, primary screen, cell-based, unfolded protein response, luciferase reporter. inhibition, % at 10 µM. actives 3.8% (n = 220,000). CHO-K1 CHOP-promoter luciferase, tunicamycin-induced, 15-18 h;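 active = compounds that reduced the stress-induced luciferase reporter signal by more than about 70% of percent inhibition, limit read from the data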;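 also: 0% = tunicamycin plus vehicle and 100% = wells without tunicamycin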
NR3A LBD binder: binders of NR3A ligand-binding domain, primary screen, biophysical, differential scanning fluorimetry, uHTS | Glutamate receptor ionotropic, NMDA 3A (GRIN3A) ligand-binding domain | NR3A LBD differential scanning fluorimetry, Tm shift; 0% = protein alone, 100% = glycine-bound protein | Tm shift relative to glycine control, % at 25 µM | actives 2.5% (n = 340,000);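 active = melting temperature shift of at least 10% of the positive control shift, at one fixed dose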
The depositor's hits bear a star; / = not tested or not shown.

SMILES	EBV gp42 block	MPTP block	WT yeast gro inh	Tb MetRS inh	CHOP inh	NR3A LBD binder
Cc1ccc(NC(=O)Nc2ccc(Cl)c(Cl)c2)nc1	/	-1	/	-1	/	12*
CCN(CC)S(=O)(=O)c1cccc(C(=O)N/N=C/c2cc(OC)c(O)c(OC)c2)c1	-9	-1	-15	0	-7	3
CC(=O)Nc1ccc(-c2csc(NC(=O)CCCc3cccs3)n2)cc1	-16	3	-12	0	5	19*
Nc1cc(OCC(F)(F)F)cc([N+](=O)[O-])c1	-6	0	-4	1	7	5
Cc1ccccc1OCC(=O)Nc1ccccc1N1CCCCC1	3	7	43	0	89*	2
COc1ccccc1NS(=O)(=O)c1cc(NC(=O)Nc2cccc(C)c2)ccc1N1CCCCC1	4	43	-5	-1	47	24*
Cc1cc(C)c(NC(=O)CN2C(=O)NC3(CCCCC3)C2=O)c(Cl)c1	-12	0	6	-1	71*	-2
Cc1cccc(NC(=S)N(Cc2cccc(Br)c2)CC2CCC(C(=O)O)CC2)c1 (stereo not given)	-2	-2	-10	-1	-25	1
COc1ccccc1CNC(=S)Nc1ccc(S(N)(=O)=O)cc1	/	0	/	-1	/	0
O=C(N/N=C/c1c[nH]c2ccccc12)c1cccc(O)c1	/	1	/	-1	/	26*
O=C(c1ccc(Cl)cc1)N1CCC(O)(CSc2ccc(Cl)cc2)CC1	-8	0	61*	-1	72*	-17
COc1ccc2nc(NC(=O)C3CCN(S(=O)(=O)c4cccs4)CC3)sc2c1	-4	1	22	0	41	-27
OCCCn1c(CCNc2nc(-c3ccc(Cl)cc3)cs2)nc2cc(C(F)(F)F)ccc21	/	2	/	0	/	6
COc1ccc(NC(C)C(=O)N/N=C/c2ccccc2OCc2ccc(Br)cc2)cc1 (stereo not given)	-18	-5	-40	0	28	-3
Cn1ccc(C(=O)N/N=C/c2c[nH]c3ccccc23)n1	/	0	/	-1	/	-1
COc1ccc(C2=CC(c3ccc(Cl)cc3)n3cnnc3N2)cc1OC (stereo not given)	55*	-1	7	-1	7	3
O=C(C1CCCN(Cc2cccs2)C1)N1CCCCCC1 (stereo not given)	-12	2	-24	-1	-17	11*
CCOC(=O)c1c(NC(=O)C(C)OC(=O)c2ccc(NC(=O)CC#N)cc2)sc2c1CCCC2 (stereo not given)	/	3	/	0	/	12*
OC(c1ccc(F)c(F)c1)c1ncc(-c2ccc(Cl)cc2)[nH]1 (stereo not given)	/	5	/	5	/	/
CCCCn1c(=O)[nH]c2nc3cc(NC(C)=O)ccc3nc2c1=O	79*	2	/	1	-5	1
Cn1c(N)c(C(=O)CSc2nn(-c3ccc(F)cc3)c(=S)s2)c(=O)n(C)c1=O	/	0	/	0	/	31*
Cc1ccc(NC(=O)Nc2ccc3c(c2)C(=O)OC3)cc1Cl	-12	44	/	-1	-8	24*
C=CCc1cc2c(oc(=O)c3ccccc32)c(C)c1O	1	2	8	-1	-13	-15
CN1CCN(S(=O)(=O)c2cc([N+](=O)[O-])ccc2Cl)CC1	-6	-1	30	0	11	1
CCC(C)c1ccccc1NC(=O)CN1CCN(C/C=C/c2ccccc2)CC1 (stereo not given)	-30	0	58	-1	75*	-2
SMILES	EBV gp42 block	MPTP block	WT yeast gro inh	Tb MetRS inh	CHOP inh	NR3A LBD binder
NS(=O)(=O)c1cccc(NC(=S)NC(=O)C23CC4CC(CC(C4)C2)C3)c1	3	1	5	-2	42	-19
Cn1cc(S(=O)(=O)NC[C@H]2O[C@@H](n3cnc4c(N)ncnc43)[C@H](O)[C@@H]2O)cn1	/	-1	/	0	/	0
COC(=O)Oc1ccc(/C=N/NS(=O)(=O)c2ccccc2)cc1OC	/	-1	/	1	/	0
COc1cc(NC(=O)CSc2c3c(nc4ccccc24)CCC3)cc(OC)c1OC	-15	0	-18	-1	10	13*
COc1ccc(N=C2NC(=O)S/C2=C\c2ccc(N(C)C)cc2)cc1	95*	7	-17	-1	-8	-3
Cc1ccc(Nc2nc(-c3ccc(O)c(O)c3)cs2)nc1	-9	/	12	/	10	43*
Cc1ccc(NC(=O)CN(C)C(=O)COC(=O)C2=COCCO2)cc1	/	-3	/	0	/	1
Cc1cc(C)n(-c2ccc3cccc(NS(C)(=O)=O)c3n2)n1	8	0	-4	-1	74*	-2
CCOc1ccc(Br)cc1S(=O)(=O)Nc1ccc(C(=O)OCC(=O)Nc2ccc(C#N)cc2)cc1	1	9	-15	-1	18	14*
Cc1c2cnn(CC(=O)NCc3ccccn3)c(=O)c2c(C)n1Cc1ccccc1	/	-1	/	0	/	0
O=C1CC(C(=O)Nc2ccc(C(=O)O)cc2)C(c2ccccc2)O1 (stereo not given)	-2	-1	-15	-1	52	0
COc1ccc(C=O)cc1OS(=O)(=O)c1ccc(NC(C)=O)cc1	5	-1	-1	2	9	-1
O=C(NC(=S)Nc1cc(C(F)(F)F)ccc1Cl)c1ccccc1	-3	-2	8	0	89*	-6
Cc1ccc(CN2CCN(Cc3cn[nH]c3-c3ccccc3)CC2CCO)o1 (stereo not given)	-12	1	14	0	18	0
CC(=O)Nc1ccc(S(=O)(=O)Nc2nc3ccccc3nc2Nc2ccc(O)c(C(=O)O)c2)cc1	/	-1	/	0	/	8
OCC#CCSc1nnc(-c2ccc(Br)cc2)o1	0	1	-7	1	2	0
COc1cccc(COC(=O)c2cc(S(=O)(=O)N3CCCCC3)ccc2N2CCOCC2)c1OC	/	0	/	0	/	19*
C/C(CCC(=O)OC[C@H]1O[C@H](C#Cc2ccccc2)C=C[C@@H]1Oc1ccc(C)cc1)=N\O[C@@H](C)CN1CCCCc2nc(C)c(C)cc21	-37	/	20	/	6	/
O=C(Nc1ccc2ccccc2c1)c1ccc(NS(=O)(=O)c2ccc(Br)s2)cc1	-16	0	6	0	5	21*
O=C(CN(c1cccc([N+](=O)[O-])c1)S(=O)(=O)c1ccccc1)NCc1cccnc1	/	0	/	-1	/	-2
